Compound activity deposited in PubChem by Sanford-Burnham Center for Chemical Genomics.
PPC-1+TRAIL kill: compounds killing PPC-1 cancer cells with TRAIL present (potentiator screen, no TRAIL-free arm) | PPC-1 cells + TRAIL, ATPLite viability luminescence | cell killing (% activity), % at 4 µM or 5 µM | 220,000 tested, 0.41% active | AID 1443;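 active = cell killing above 50% in the first pass at 4 µM, then a duplicate retest at 5 µM averaging 50% or more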
FLuc stim CS: firefly luciferase counter-screen for stimulation assays | P08659 | 200,000 tested, under 10 active | ATPlite luciferase biochemical, luminescence, 10 min; 0 = ATP-free wells, 1 = DMSO control | activation factor at 10 µM | AID 1027;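 active = luciferase activation factor, scaled between plate controls, of at least 2 with compound at 10 µM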
Target sequence (P08659 whole entry, looked up): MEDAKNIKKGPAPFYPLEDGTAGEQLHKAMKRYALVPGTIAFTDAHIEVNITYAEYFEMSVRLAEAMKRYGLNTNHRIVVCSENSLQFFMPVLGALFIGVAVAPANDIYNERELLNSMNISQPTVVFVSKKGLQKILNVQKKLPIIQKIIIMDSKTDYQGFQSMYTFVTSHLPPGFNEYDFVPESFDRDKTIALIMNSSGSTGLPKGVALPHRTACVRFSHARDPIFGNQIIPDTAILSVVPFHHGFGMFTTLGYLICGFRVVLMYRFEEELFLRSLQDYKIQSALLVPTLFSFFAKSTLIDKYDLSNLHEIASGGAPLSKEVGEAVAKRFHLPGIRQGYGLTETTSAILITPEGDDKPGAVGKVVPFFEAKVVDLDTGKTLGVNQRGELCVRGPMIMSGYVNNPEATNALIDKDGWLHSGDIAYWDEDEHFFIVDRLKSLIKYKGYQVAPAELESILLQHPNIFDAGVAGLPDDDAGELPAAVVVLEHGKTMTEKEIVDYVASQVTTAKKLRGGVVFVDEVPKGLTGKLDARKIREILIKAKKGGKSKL
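Assay system: Luciferase/luciferin detection reagent, cell-free biochemical luciferase assay / Also added: ATP substrate / Schedule: 10 min at ambient temperature / Measured by: luminescence measurement of luciferase light output / Benchmarks: low control with PBS replacing ATP, high control enzyme plus ATP without compound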
FLuc inhib CS: counter-screen for luciferase assay inhibitors: firefly luciferase inhibition. inhibition, % at 10 µM. ATPLite firefly luciferase biochemical luminescence, 10 min. 200,000 tested, 1.5% active;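 active = inhibition above about 50% when tested at 10 µM, limit read from the data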
C8 TRAIL sens: caspase-8 TRAIL sensitization | AID 624354 | inhibition (viability loss, TRAIL sensitization), % at 10 µM | NB7+C8 cells + TRAIL, ATPlite viability luminescence | 360,000 tested, 1% active;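 active = compounds causing at least 50% loss of cell viability in the single-dose screen, relative to plate controls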
Each line names hits and unclear results; the compound was inactive in the other large screens; ! = not confirmed by another sample. Only some compounds are listed: those with a hit (about 1.5% of all), similar ones and a draw of the others.

COc1cc(OC)cc(C(=O)NC(C(=O)Nc2ccc3c(c2)OCCO3)C(C)C)c1 (centres undefined)	none (no result: PPC-1+TRAIL kill, FLuc stim CS, FLuc inhib CS)
COc1cc(C(=O)OCC(=O)c2c[nH]c3ccccc23)ccc1OCC(=O)N1CCOCC1	none
O=C(COc1ccc(Cl)cc1Cl)Nc1ccccn1	FLuc inhib CS 97.4, C8 TRAIL sens 94.5
COc1ccc(C(=O)/C=C/Nc2cc(C)ccn2)cc1	C8 TRAIL sens 61 (no result: FLuc stim CS, FLuc inhib CS)
CC(=O)c1sc(NC(=O)c2cc(=O)c3ccccc3o2)nc1C	FLuc inhib CS 83, C8 TRAIL sens 54
c1ccn(-c2ccc(-c3ccn[nH]3)cc2)c1	FLuc inhib CS 52
O=C(NCCC1=CCCCC1)c1ccc(=O)oc1	none
CCCCCc1cc(=O)oc2c(C(CCN3CCCCC3)c3cc(OC)c(OC)c(OC)c3)c(OC)cc(OC)c12 (centres undefined)	C8 TRAIL sens 67 (no result: FLuc stim CS, FLuc inhib CS)
CCCCCCC(=O)Nc1ccc(C(=O)N/N=C/c2cccnc2)cc1	none
CN(C)c1ccc(/C=C(\C#N)c2ccccn2)cc1	FLuc inhib CS 97.1, C8 TRAIL sens 93.9
N/C(=N\N=C\c1ccc(O)cc1)c1nonc1N	FLuc inhib CS 51
Fc1ccc(-n2nnc(-c3cccnc3)n2)cc1	none
CC(=O)c1cccc(NC(=O)Cn2cc3c(n2)CCCC3)c1	none
CCC(=NCc1ccccc1)c1c(C(F)(F)F)[nH]n(-c2nc3ccccc3s2)c1=O	none
CC(=O)N1CCN(CC(=O)Nc2ccccc2Sc2ccc(Cl)cc2)CC1	none
COc1ccc(-c2nnc3n2N=C(C)CS3)cc1	none
CCC(C)C(=O)N1CCc2cc(-c3csc(N)n3)ccc21 (centres undefined)	FLuc inhib CS 67
CC1CN(C)C(C)CC1NCc1ccc2c(c1)OCO2 (centres undefined)	none
Cc1nc2nc(-c3ccc(Cl)cc3)[nH]n2c(=O)c1C	FLuc inhib CS 66 (no result: C8 TRAIL sens)
Cc1ccc2c(c1)c(C)c(C)n2CC(O)CN1CCCCC1C (centres undefined)	none
COc1cccc(-c2nnc(-c3ccco3)o2)c1	FLuc inhib CS 54
Cc1ccc2c(c1)Cc1nc3ccccc3nc1-2	FLuc inhib CS 87, C8 TRAIL sens 59
O=C(COc1ccccc1Cl)Nc1ccc(Cl)cn1	FLuc inhib CS 68.8, C8 TRAIL sens 50.3
Cc1cccc(NC(=O)/C=C/c2ccc(Cl)cc2)n1	FLuc inhib CS 83, C8 TRAIL sens 69
CNC(=O)c1cc(Oc2ccc(NC(=O)Nc3ccc(Cl)c(C(F)(F)F)c3)cc2)ccn1	C8 TRAIL sens 71 (no result: PPC-1+TRAIL kill, FLuc stim CS, FLuc inhib CS)
Cc1ccc(OCc2ccc(C(=O)NN)o2)c([N+](=O)[O-])c1	none (no result: FLuc stim CS, FLuc inhib CS)
CC(=O)Nc1cccc(/C(C)=N/NS(=O)(=O)c2ccc(C)cc2)c1	none
Cc1ccc(-c2csc3nc(C)n(N)c(=O)c23)o1	none
COc1ccc(-c2nc3ccccc3o2)cc1OC	none (no result: PPC-1+TRAIL kill, FLuc stim CS, FLuc inhib CS)
CC1CCC(C(C)C)C(OC(=O)Cn2c(-c3ccccc3)[n+](C)c3ccccc32)C1 (centres undefined)	C8 TRAIL sens 58!
O=C1C(Cl)=C(NCCCN2CCOCC2)C(=O)c2ccccc21	C8 TRAIL sens 83 (no result: PPC-1+TRAIL kill, FLuc stim CS, FLuc inhib CS)
Cc1ccc(N2CCN(C(=O)N3CCCC3)CC2)cc1Cl	none
COc1cccc(-c2cc3nc(-c4ccccc4)cc(=O)n3[nH]2)c1	C8 TRAIL sens 41.0 (no result: PPC-1+TRAIL kill, FLuc stim CS, FLuc inhib CS)
CN(C)c1ccc(/C=N/NC(=O)c2ccco2)cc1	FLuc inhib CS 84, C8 TRAIL sens 66
CCn1nc(C)c(/C=N/NC(=O)Cn2cncn2)c1C	none (no result: FLuc stim CS, FLuc inhib CS)
COc1ccccc1N1CCN(Cc2ccc(O)c3ncccc23)CC1	C8 TRAIL sens 65
O=C(Nc1ccc(F)cc1)c1cc2ccccc2o1	none (no result: PPC-1+TRAIL kill, FLuc stim CS, FLuc inhib CS)
Cc1nc(Cl)sc1C(=O)Nc1ccc(C(C)(C)C)cc1	none (no result: PPC-1+TRAIL kill, FLuc stim CS, FLuc inhib CS)
Cc1cc(C)n2nc(SCCOc3ccccc3)nc2n1	none
C=CCn1c2ccccc2c(=O)c2cc(C#CC3(O)CCCCC3)ccc21	C8 TRAIL sens 81 (no result: PPC-1+TRAIL kill, FLuc stim CS, FLuc inhib CS)
Cc1ccc(C)c(NC(=O)CCNS(=O)(=O)c2ccc3[nH]c(=O)oc3c2)c1	none (no result: PPC-1+TRAIL kill, FLuc stim CS, FLuc inhib CS)
Nc1ccccc1C(=O)NN=Cc1cccc([N+](=O)[O-])c1	C8 TRAIL sens 59 (no result: PPC-1+TRAIL kill, FLuc stim CS, FLuc inhib CS)
Clc1ccc(-c2nnc(-c3ccccc3)o2)c(Cl)c1	FLuc inhib CS 86, C8 TRAIL sens 70
COc1ccc(-c2nc(C#N)c(N3CCCCCC3)o2)cc1OC	none
Clc1ccc(Cn2ncc3c(N4CCN(c5ccccc5)CC4)ncnc32)cc1	C8 TRAIL sens 74 (no result: PPC-1+TRAIL kill, FLuc stim CS, FLuc inhib CS)
Cc1cc(C(=O)COC(=O)c2ccccc2O)c(C)n1CC1CCCO1 (centres undefined)	C8 TRAIL sens 87.0 (no result: PPC-1+TRAIL kill, FLuc stim CS, FLuc inhib CS)
CN(C)c1ccc(CN(C)C2CCCCC2)cc1	none
Cc1cc(=O)n2[nH]c(-c3ccccc3)cc2n1	none
COc1cccc(-c2nnc(-c3ccc(C)o3)o2)c1	FLuc inhib CS 86, C8 TRAIL sens 58
Cc1cccc(C(=O)Nc2ccc(O)cc2C(=O)O)c1	none
CCN(c1ccccc1)S(=O)(=O)c1cc(C(=O)OCC(=O)c2c(N)n(C)c(=O)n(C)c2=O)ccc1C	none (no result: PPC-1+TRAIL kill, FLuc stim CS, FLuc inhib CS)
O=C(NNC(=O)c1cc(OCC(F)(F)F)ccc1OCC(F)(F)F)c1ccc(Cl)c(Cl)c1	C8 TRAIL sens 66.5
N/C(=N\OC(=O)c1ccccc1)c1ccncc1	FLuc inhib CS 65.9
